Test results taken from ChEMBL document CHEMBL1152757, “Stereoselective synthesis and biological evaluation of syn-1-amino-3-[18F]fluorocyclobutyl-1-carboxylic acid as a potential positron emission tomography brain tumor imaging agent” (Bioorg Med Chem, 2009).

Assays:
[1] = test system: Bone; assay: Biodistribution in bone of rat 9L cells implanted Fischer rat at 15 to 30 uCi, iv after 30 mins by gamma-counter; type: ADME, organism-based, Bone element; settings: in vivo, 0.5 h
In short: (§1)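 Male Fischer 344 rats (125-175 g) implanted intracranially by stereotactic injection of 5 × 10^4 9L gliosarcoma cells. Used 10-12 days after implantation. Tracer given into the tail vein at 15-30 µCi in 0.1-0.3 mL sterile saline. Groups of 4 were sacrificed at 15, 30, 60 and 120 min. Tissues were weighed and gamma-counted against dose standards, and counts decay-corrected to %ID/g (mean ± SD). One-way ANOVA.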

[2] = test system: Bone; assay: Biodistribution in bone of rat 9L cells implanted Fischer rat at 15 to 30 uCi, iv after 60 mins by gamma-counter; type: ADME, organism-based, Bone element; settings: in vivo, 1 h; in short: as §1
[3] = test system: Bone; assay: Biodistribution in bone of rat 9L cells implanted Fischer rat at 15 to 30 uCi, iv after 120 mins by gamma-counter; type: ADME, organism-based, Bone element; settings: in vivo, 2 h; in short: as §1
[4] = Biodistribution in testis of rat 9L cells implanted Fischer rat at 15 to 30 uCi, iv after 15 mins by gamma-counter; type: ADME, organism-based; settings: in vivo, 0.25 h; in short: as §1
[5] = Biodistribution in testis of rat 9L cells implanted Fischer rat at 15 to 30 uCi, iv after 30 mins by gamma-counter; type: ADME, organism-based; settings: in vivo, 0.5 h; in short: as §1
[6] = Biodistribution in testis of rat 9L cells implanted Fischer rat at 15 to 30 uCi, iv after 60 mins by gamma-counter; type: ADME, organism-based; settings: in vivo, 1 h; in short: as §1
[7] = Biodistribution in testis of rat 9L cells implanted Fischer rat at 15 to 30 uCi, iv after 120 mins by gamma-counter; type: ADME, organism-based; settings: in vivo, 2 h; in short: as §1
[8] = Ratio of drug level from tumor to brain of rat 9L cells implanted Fischer rat at 15 to 30 uCi, iv after 15 mins by gamma-counter; type: ADME, organism-based; settings: in vivo, 0.25 h
In short: (§2)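 Male Fischer 344 rats (125-175 g) received intracranial implants of 9L cells (5 × 10^4 cells) and were used 10-12 days later. Tracer was given by tail vein at 15-30 µCi in 0.1-0.3 mL sterile saline. Groups of 4 were killed at each time point. Tissues were weighed and gamma counted against dose standards with decay correction, giving %ID/g (mean). The ratio is tumor %ID/g over normal brain %ID/g.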

[9] = Ratio of drug level from tumor to brain of rat 9L cells implanted Fischer rat at 15 to 30 uCi, iv after 30 mins by gamma-counter; type: ADME, organism-based; settings: in vivo, 0.5 h; in short: as §2
[10] = Ratio of drug level from tumor to brain of rat 9L cells implanted Fischer rat at 15 to 30 uCi, iv after 60 mins by gamma-counter; type: ADME, organism-based; settings: in vivo, 1 h; in short: as §2
[11] = Ratio of drug level from tumor to brain of rat 9L cells implanted Fischer rat at 15 to 30 uCi, iv after 120 mins by gamma-counter; type: ADME, organism-based; settings: in vivo, 2 h; in short: as §2
[12] = test system: 9L; assay: Drug uptake in rat 9L cells assessed as intracellular accumulation after 30 mins measured per 5 x 10^5 cells by gamma-counter; type: ADME, cell-based; settings: 0.5 h
In short: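 9L cells were grown in DMEM with 10% FCS and penicillin/streptomycin, then trypsinized and washed twice in HBSS. About 5 × 10^5 cells received 5 µCi tracer in amino acid-free HBSS for 30 min at 37 °C, without or with 10 mM BCH (L-type inhibitor). Cells were centrifuged and rinsed twice with ice-cold HBSS, then gamma-counted with decay correction. Uptake expressed as % of standard per 5 × 10^5 cells. Triplicates, 1-way ANOVA.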

[13] = test system: Blood; assay: Biodistribution in blood of rat 9L cells implanted Fischer rat at 15 to 30 uCi, iv after 15 mins by gamma-counter; type: ADME, organism-based; settings: in vivo, 0.25 h; in short: as §1
[14] = test system: Blood; assay: Biodistribution in blood of rat 9L cells implanted Fischer rat at 15 to 30 uCi, iv after 30 mins by gamma-counter; type: ADME, organism-based; settings: in vivo, 0.5 h; in short: as §1
[15] = test system: Blood; assay: Biodistribution in blood of rat 9L cells implanted Fischer rat at 15 to 30 uCi, iv after 60 mins by gamma-counter; type: ADME, organism-based; settings: in vivo, 1 h; in short: as §1
[16] = test system: Blood; assay: Biodistribution in blood of rat 9L cells implanted Fischer rat at 15 to 30 uCi, iv after 120 mins by gamma-counter; type: ADME, organism-based; settings: in vivo, 2 h; in short: as §1
[17] = test system: Heart; assay: Biodistribution in heart of rat 9L cells implanted Fischer rat at 15 to 30 uCi, iv after 15 mins by gamma-counter; type: ADME, organism-based; settings: in vivo, 0.25 h; in short: as §1
[18] = test system: Heart; assay: Biodistribution in heart of rat 9L cells implanted Fischer rat at 15 to 30 uCi, iv after 30 mins by gamma-counter; type: ADME, organism-based; settings: in vivo, 0.5 h; in short: as §1
[19] = test system: Heart; assay: Biodistribution in heart of rat 9L cells implanted Fischer rat at 15 to 30 uCi, iv after 60 mins by gamma-counter; type: ADME, organism-based; settings: in vivo, 1 h; in short: as §1
[20] = test system: Heart; assay: Biodistribution in heart of rat 9L cells implanted Fischer rat at 15 to 30 uCi, iv after 120 mins by gamma-counter; type: ADME, organism-based; settings: in vivo, 2 h; in short: as §1
[21] = test system: Lung; assay: Biodistribution in lung of rat 9L cells implanted Fischer rat at 15 to 30 uCi, iv after 15 mins by gamma-counter; type: ADME, organism-based; settings: in vivo, 0.25 h; in short: as §1
[22] = test system: Lung; assay: Biodistribution in lung of rat 9L cells implanted Fischer rat at 15 to 30 uCi, iv after 30 mins by gamma-counter; type: ADME, organism-based; settings: in vivo, 0.5 h; in short: as §1
[23] = test system: Lung; assay: Biodistribution in lung of rat 9L cells implanted Fischer rat at 15 to 30 uCi, iv after 60 mins by gamma-counter; type: ADME, organism-based; settings: in vivo, 1 h; in short: as §1
[24] = test system: Lung; assay: Biodistribution in lung of rat 9L cells implanted Fischer rat at 15 to 30 uCi, iv after 120 mins by gamma-counter; type: ADME, organism-based; settings: in vivo, 2 h; in short: as §1
[25] = test system: Liver; assay: Biodistribution in liver of rat 9L cells implanted Fischer rat at 15 to 30 uCi, iv after 15 mins by gamma-counter; type: ADME, organism-based; settings: in vivo, 0.25 h; in short: as §1
[26] = test system: Liver; assay: Biodistribution in liver of rat 9L cells implanted Fischer rat at 15 to 30 uCi, iv after 30 mins by gamma-counter; type: ADME, organism-based; settings: in vivo, 0.5 h; in short: as §1

N[C@]1(C(=O)O)C[C@H]([18F])C1
Drug uptake [1]: 0.26 % ID/g | Drug uptake [2]: 0.28 % ID/g | Drug uptake [3]: 0.2 % ID/g | Drug uptake [4]: 0.17 % ID/g | Drug uptake [5]: 0.27 % ID/g | Drug uptake [6]: 0.27 % ID/g | Drug uptake [7]: 0.21 % ID/g | Ratio [8]: 7.2 | Ratio [9]: 11.5 | Ratio [10]: 7.6 | Ratio [11]: 7.7 | Drug uptake [12]: 15.8 %ID | Drug uptake [13]: 0.36 % ID/g | Drug uptake [14]: 0.37 % ID/g | Drug uptake [15]: 0.32 % ID/g | Drug uptake [16]: 0.26 % ID/g | Drug uptake [17]: 0.43 % ID/g | Drug uptake [18]: 0.47 % ID/g | Drug uptake [19]: 0.38 % ID/g | Drug uptake [20]: 0.3 % ID/g | Drug uptake [21]: 0.4 % ID/g | Drug uptake [22]: 0.57 % ID/g | Drug uptake [23]: 0.42 % ID/g | Drug uptake [24]: 0.48 % ID/g | Drug uptake [25]: 0.73 % ID/g | Drug uptake [26]: 0.6 % ID/g
